Assays:
[1] = target: T1, Cholinesterase (Equus caballus, UniProt P81908); assay: Inhibition of equine serum BuChE using butyrylthiocholine chloride as substrate preincubated for 15 mins followed by substrate addition and measured after 4 mins by Ellman's method; assay type: cell-free
[2] = target: Cholinesterase (Equus caballus) (UniProt P81908); assay: Inhibition of equine serum BuChE at 10 uM using butyrylthiocholine chloride as substrate preincubated for 15 mins followed by substrate addition and measured after 4 mins by Ellman's method; assay type: cell-free; conditions: time 19.0 min
Cholinesterase (Equus caballus), sequence (P81908 whole entry): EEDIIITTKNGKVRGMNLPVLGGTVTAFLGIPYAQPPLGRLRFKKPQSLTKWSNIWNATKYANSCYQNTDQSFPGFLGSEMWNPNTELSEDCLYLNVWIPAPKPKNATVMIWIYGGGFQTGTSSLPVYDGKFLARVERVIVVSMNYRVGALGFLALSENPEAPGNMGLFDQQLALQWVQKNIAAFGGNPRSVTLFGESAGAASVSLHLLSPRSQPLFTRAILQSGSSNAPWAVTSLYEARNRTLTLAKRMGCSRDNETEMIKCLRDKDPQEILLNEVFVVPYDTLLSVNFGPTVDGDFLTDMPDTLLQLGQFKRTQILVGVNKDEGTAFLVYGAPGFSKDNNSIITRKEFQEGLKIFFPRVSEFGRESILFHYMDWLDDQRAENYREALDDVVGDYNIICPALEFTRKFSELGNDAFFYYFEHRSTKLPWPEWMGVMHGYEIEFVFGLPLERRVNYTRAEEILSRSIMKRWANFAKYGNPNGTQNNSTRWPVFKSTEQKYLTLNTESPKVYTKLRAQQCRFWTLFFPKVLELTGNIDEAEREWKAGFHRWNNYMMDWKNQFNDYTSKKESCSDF

[3] = target: Cholinesterase (Equus caballus) (UniProt P81908); assay: Inhibition of equine serum BuChE at 100 uM using butyrylthiocholine chloride as substrate preincubated for 15 mins followed by substrate addition and measured after 4 mins by Ellman's method; assay type: cell-free
[4] = target: Acetylcholinesterase (Electrophorus electricus, UniProt O42275); assay: Inhibition of Electrophorus electricus AChE using acetylthiocholine iodide as substrate preincubated for 15 mins followed by substrate addition and measured after 4 mins by Ellman's method
Acetylcholinesterase, sequence (O42275 whole entry): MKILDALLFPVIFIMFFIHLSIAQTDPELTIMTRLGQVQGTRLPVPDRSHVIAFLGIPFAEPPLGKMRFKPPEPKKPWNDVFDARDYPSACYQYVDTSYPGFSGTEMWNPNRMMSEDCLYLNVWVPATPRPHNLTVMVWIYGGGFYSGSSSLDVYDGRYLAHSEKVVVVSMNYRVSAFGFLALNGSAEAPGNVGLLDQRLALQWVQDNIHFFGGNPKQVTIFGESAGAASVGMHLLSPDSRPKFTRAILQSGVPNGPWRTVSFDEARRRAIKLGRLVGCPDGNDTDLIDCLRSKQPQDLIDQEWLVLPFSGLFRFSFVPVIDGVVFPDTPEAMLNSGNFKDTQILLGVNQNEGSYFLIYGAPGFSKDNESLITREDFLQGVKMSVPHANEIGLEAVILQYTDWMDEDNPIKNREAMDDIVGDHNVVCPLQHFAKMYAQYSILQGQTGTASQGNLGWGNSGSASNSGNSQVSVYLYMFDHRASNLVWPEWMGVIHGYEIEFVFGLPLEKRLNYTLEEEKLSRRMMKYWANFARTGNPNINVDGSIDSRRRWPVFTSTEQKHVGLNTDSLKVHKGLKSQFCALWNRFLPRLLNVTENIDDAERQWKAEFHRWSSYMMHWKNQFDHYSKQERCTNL

[5] = target: Acetylcholinesterase (Electrophorus electricus) (UniProt O42275); assay: Inhibition of Electrophorus electricus AChE at 100 uM using acetylthiocholine iodide as substrate preincubated for 15 mins followed by substrate addition and measured after 4 mins by Ellman's method; conditions: time 19.0 min
Acetylcholinesterase (Electrophorus electricus), sequence (O42275 24-633 limits assumed): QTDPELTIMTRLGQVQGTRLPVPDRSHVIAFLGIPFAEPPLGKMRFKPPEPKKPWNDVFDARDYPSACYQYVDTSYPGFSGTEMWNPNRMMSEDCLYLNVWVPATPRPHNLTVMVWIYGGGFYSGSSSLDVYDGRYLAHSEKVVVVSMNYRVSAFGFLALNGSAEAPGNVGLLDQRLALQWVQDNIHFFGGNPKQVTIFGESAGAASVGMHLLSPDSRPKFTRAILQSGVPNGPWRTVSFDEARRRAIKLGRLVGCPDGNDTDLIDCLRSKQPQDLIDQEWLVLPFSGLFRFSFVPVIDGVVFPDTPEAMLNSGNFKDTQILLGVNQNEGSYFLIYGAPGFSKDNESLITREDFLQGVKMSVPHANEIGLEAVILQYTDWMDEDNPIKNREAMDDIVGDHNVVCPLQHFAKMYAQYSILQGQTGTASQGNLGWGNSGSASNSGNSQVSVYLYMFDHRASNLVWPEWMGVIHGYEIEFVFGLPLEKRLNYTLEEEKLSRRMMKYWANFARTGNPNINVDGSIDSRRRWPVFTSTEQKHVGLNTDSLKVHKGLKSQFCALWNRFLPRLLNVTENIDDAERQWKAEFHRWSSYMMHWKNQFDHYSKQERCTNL

[6] = target: T1, Cholinesterase; assay: Non-Competitive inhibition of equine serum BuChE using varying concentrations of butyrylthiocholine iodide as substrate by Lineweaver-burk plot analysis; assay type: cell-free
Outline: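 Equine serum BuChE kinetics by the Ellman read-out with butyrylthiocholine at 0.025–2.0 mM. Run without inhibitor and with inhibitor at 0.5 and 1.0 µM. Reciprocal initial rate was plotted against reciprocal substrate concentration (Lineweaver-Burk) to assign the inhibition mode.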

T1 sequence (P81908 whole entry): as the sequence (P81908 whole entry) above

In the case of `CN(C)C(=O)Oc1ccccc1/C=N/NC(=O)c1cccc(O)c1`, the IC50 [1] is reported as 0.56 µM, the inhibition [2] is reported as 74.9% and the inhibition [3] is reported as 82%. It also gave an IC50 [4] greater than 100 µM and an inhibition [5] of 18.2%.
`CN(C)C(=O)Oc1ccc(/C=N/NC(=O)c2ccc(O)cc2)cc1` showed an IC50 [1] greater than 100 µM, an inhibition [2] of 10.4% and an inhibition [3] of 31%. For the same molecule, the IC50 [4] was greater than 100 µM and the inhibition [5] was 11.7%.
`COc1cc(C(=O)N/N=C/c2ccc(OC(=O)N(C)C)c(OC)c2)ccc1O` showed an IC50 [1] of 9.98 µM, an inhibition [2] of 57.3% and an inhibition [3] of 49.7%. It also gave an IC50 [4] greater than 100 µM and an inhibition [5] of 29.2%.
Work on `COc1cc(/C=N/NC(=O)c2ccc(O)cc2)ccc1OC(=O)N(C)C` yielded an IC50 [1] of 0.94 µM, an inhibition [2] of 68.4% and an inhibition [3] of 73.4%. The IC50 [4] was greater than 100 µM and the inhibition [5] was 23.6%.
`COc1cc(C(=O)N/N=C/c2ccc(OC(=O)N(C)C)cc2)ccc1O` gave an IC50 [1] of 21.9 µM, an inhibition [2] of 44.6% and an inhibition [3] of 63.9%. For the same molecule, the IC50 [4] was greater than 100 µM and the inhibition [5] was 20.1%.
With `CN(C)C(=O)Oc1ccccc1/C=N/NC(=O)c1ccc(O)cc1` the IC50 [1] was 0.18 µM, the inhibition [2] was 76.4% and the inhibition [3] was 80.9%. For the same molecule, the IC50 [4] was greater than 100 µM and the inhibition [5] was 11.1%.
`COc1ccc(C(=O)N/N=C/c2ccc(OC(=O)N(C)C)cc2)cc1OC` gave an IC50 [1] greater than 100 µM, an inhibition [2] of 11.4% and an inhibition [3] of 37.8%. The IC50 [4] was greater than 100 µM and the inhibition [5] was 28.3%.
With `COc1cc(C(=O)N/N=C/c2ccccc2OC(=O)N(C)C)ccc1O` the Ki [6] was 97 µM, the IC50 [1] was 0.07 µM and the inhibition [2] was 73%. It also gave an inhibition [3] of 77.8%, an IC50 [4] greater than 100 µM and an inhibition [5] of 24.9%.
`COc1cc(/C=N/NC(=O)c2cccc(O)c2)ccc1OC(=O)N(C)C` showed an IC50 [1] of 7.65 µM, an inhibition [2] of 50.1% and an inhibition [3] of 62.2%. The IC50 [4] was greater than 100 µM and the inhibition [5] was 19.9%.
Molecule `CN(C)C(=O)Oc1ccc(/C=N/NC(=O)c2cccc(O)c2)cc1` has an IC50 [1] of 29.3 µM, an inhibition [2] of 42.1% and an inhibition [3] of 75.2%. It also gave an IC50 [4] greater than 100 µM and an inhibition [5] of 9.65%.
`COc1ccc(C(=O)N/N=C/c2ccc(OC(=O)N(C)C)c(OC)c2)cc1OC` showed an IC50 [1] of 2.07 µM, an inhibition [2] of 74.8% and an inhibition [3] of 78.5%. The IC50 [4] was greater than 100 µM and the inhibition [5] was 24.7%.
Work on `COc1ccc(C(=O)N/N=C/c2ccccc2OC(=O)N(C)C)cc1OC` yielded an IC50 [1] of 0.31 µM, an inhibition [2] of 62.1% and an inhibition [3] of 74%. For the same molecule, the IC50 [4] was greater than 100 µM and the inhibition [5] was 21.9%.
